Reference: ChEMBL document CHEMBL4689842, “EUbOPEN Chemogenomics Library wave 1” (2021)

System: HEK-293T
Assay: Multiplex assay against HEK293T;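 on Population Tubulin-Different-Phenotype (%): share of the cells with healthy nuclei that show this phenotype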
Assay type: toxicity, cell-based
Conditions: human
Method in brief: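 Per cents of healthy-nucleus cells form the tubulin, mitochondrial-mass and membrane-permeability phenotype values. Live cells were stained at seeding with Hoechst33342, BioTracker Green Microtubule Cytoskeleton Dye, MitoTracker Red and Annexin V Alexa Fluor 680. After compound addition they were imaged on a CQ1 microscope at 37°C and 5% CO2, and CellPathfinder machine-learning gating split them into Hoechst high-intensity objects or normal cells, normal cells into healthy, pyknosed or fragmented nuclei, and pyknosed cells into mitotic or apoptotic.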

[1] = 12 h, 1 µM, compound concentration 1 uM, replicate 1
[2] = 12 h, 1 µM, compound concentration 1 uM, replicate 2
[3] = 12 h, 10 µM, compound concentration 10 uM, replicate 1
[4] = 12 h, 10 µM, compound concentration 10 uM, replicate 2
[5] = 24 h, 1 µM, compound concentration 1 uM, replicate 1
[6] = 24 h, 1 µM, compound concentration 1 uM, replicate 2
[7] = 24 h, 10 µM, compound concentration 10 uM, replicate 1
[8] = 24 h, 10 µM, compound concentration 10 uM, replicate 2
[9] = 48 h, 1 µM, compound concentration 1 uM, replicate 1
[10] = 48 h, 1 µM, compound concentration 1 uM, replicate 2
[11] = 48 h, 10 µM, compound concentration 10 uM, replicate 1
[12] = 48 h, 10 µM, compound concentration 10 uM, replicate 2

CC(C)OC(=O)N1CCC(Oc2ncnc3c2cnn3-c2ccc(S(C)(=O)=O)cc2F)CC1
Population Apoptotic (%) [1]: 57% | Population Fragmented Nuclei (%) [1]: 8% | Population Healthy Nuclei (%) [1]: 35% | Population Hoechst High Intensity Objects (%) [1]: 14% | Population Membrane Permeable-Phenotype (%) [1]: 4% | Population Mitochondria Different-Phenotype (%) [1]: 80% | Population Mitotic Cells (%) [1]: 42% | Population Normal (%) [1]: 85% | Population Pyknosed Nuclei (%) [1]: 56% | Population Tubulin-Different-Phenotype (%) [1]: 39% | Total Cell Count [1]: 225 | Population Apoptotic (%) [2]: 12% | Population Fragmented Nuclei (%) [2]: 5% | Population Healthy Nuclei (%) [2]: 49% | Population Hoechst High Intensity Objects (%) [2]: 4% | Population Membrane Permeable-Phenotype (%) [2]: 5% | Population Mitochondria Different-Phenotype (%) [2]: 11% | Population Mitotic Cells (%) [2]: 87% | Population Normal (%) [2]: 95% | Population Pyknosed Nuclei (%) [2]: 44% | Population Tubulin-Different-Phenotype (%) [2]: 9% | Total Cell Count [2]: 220 | Population Apoptotic (%) [3]: 53% | Population Fragmented Nuclei (%) [3]: 16% | Population Healthy Nuclei (%) [3]: 32% | Population Hoechst High Intensity Objects (%) [3]: 18% | Population Membrane Permeable-Phenotype (%) [3]: 6% | Population Mitochondria Different-Phenotype (%) [3]: 93% | Population Mitotic Cells (%) [3]: 46% | Population Normal (%) [3]: 81% | Population Pyknosed Nuclei (%) [3]: 51% | Population Tubulin-Different-Phenotype (%) [3]: 61% | Total Cell Count [3]: 186 | Population Apoptotic (%) [4]: 5% | Population Fragmented Nuclei (%) [4]: 5% | Population Healthy Nuclei (%) [4]: 45% | Population Hoechst High Intensity Objects (%) [4]: 3% | Population Membrane Permeable-Phenotype (%) [4]: 8% | Population Mitochondria Different-Phenotype (%) [4]: 15% | Population Mitotic Cells (%) [4]: 94% | Population Normal (%) [4]: 96% | Population Pyknosed Nuclei (%) [4]: 49% | Population Tubulin-Different-Phenotype (%) [4]: 20% | Total Cell Count [4]: 220 | Population Apoptotic (%) [5]: 51% | Population Fragmented Nuclei (%) [5]: 11% | Population Healthy Nuclei (%) [5]: 39% | Population Hoechst High Intensity Objects (%) [5]: 15% | Population Membrane Permeable-Phenotype (%) [5]: 4% | Population Mitochondria Different-Phenotype (%) [5]: 58% | Population Mitotic Cells (%) [5]: 48% | Population Normal (%) [5]: 84% | Population Pyknosed Nuclei (%) [5]: 48% | Population Tubulin-Different-Phenotype (%) [5]: 35% | Total Cell Count [5]: 254 | Population Apoptotic (%) [6]: 11% | Population Fragmented Nuclei (%) [6]: 7% | Population Healthy Nuclei (%) [6]: 62% | Population Hoechst High Intensity Objects (%) [6]: 3% | Population Membrane Permeable-Phenotype (%) [6]: 9% | Population Mitochondria Different-Phenotype (%) [6]: 11% | Population Mitotic Cells (%) [6]: 88% | Population Normal (%) [6]: 96% | Population Pyknosed Nuclei (%) [6]: 29% | Population Tubulin-Different-Phenotype (%) [6]: 16% | Total Cell Count [6]: 277 | Population Apoptotic (%) [7]: 46% | Population Fragmented Nuclei (%) [7]: 13% | Population Healthy Nuclei (%) [7]: 38% | Population Hoechst High Intensity Objects (%) [7]: 18% | Population Membrane Permeable-Phenotype (%) [7]: 1% | Population Mitochondria Different-Phenotype (%) [7]: 75% | Population Mitotic Cells (%) [7]: 53% | Population Normal (%) [7]: 81% | Population Pyknosed Nuclei (%) [7]: 48% | Population Tubulin-Different-Phenotype (%) [7]: 67% | Total Cell Count [7]: 194 | Population Apoptotic (%) [8]: 3% | Population Fragmented Nuclei (%) [8]: 4% | Population Healthy Nuclei (%) [8]: 65% | Population Hoechst High Intensity Objects (%) [8]: 3% | Population Membrane Permeable-Phenotype (%) [8]: 4% | Population Mitochondria Different-Phenotype (%) [8]: 22% | Population Mitotic Cells (%) [8]: 96% | Population Normal (%) [8]: 96% | Population Pyknosed Nuclei (%) [8]: 30% | Population Tubulin-Different-Phenotype (%) [8]: 29% | Total Cell Count [8]: 268 | Population Apoptotic (%) [9]: 59% | Population Fragmented Nuclei (%) [9]: 14% | Population Healthy Nuclei (%) [9]: 48% | Population Hoechst High Intensity Objects (%) [9]: 16% | Population Membrane Permeable-Phenotype (%) [9]: 5% | Population Mitochondria Different-Phenotype (%) [9]: 21% | Population Mitotic Cells (%) [9]: 40% | Population Normal (%) [9]: 83% | Population Pyknosed Nuclei (%) [9]: 36% | Population Tubulin-Different-Phenotype (%) [9]: 25% | Total Cell Count [9]: 312 | Population Apoptotic (%) [10]: 5% | Population Fragmented Nuclei (%) [10]: 8% | Population Healthy Nuclei (%) [10]: 79% | Population Hoechst High Intensity Objects (%) [10]: 3% | Population Membrane Permeable-Phenotype (%) [10]: 3% | Population Mitochondria Different-Phenotype (%) [10]: 4% | Population Mitotic Cells (%) [10]: 94% | Population Normal (%) [10]: 96% | Population Pyknosed Nuclei (%) [10]: 11% | Population Tubulin-Different-Phenotype (%) [10]: 17% | Total Cell Count [10]: 463 | Population Apoptotic (%) [11]: 50% | Population Fragmented Nuclei (%) [11]: 18% | Population Healthy Nuclei (%) [11]: 41% | Population Hoechst High Intensity Objects (%) [11]: 16% | Population Membrane Permeable-Phenotype (%) [11]: 3% | Population Mitochondria Different-Phenotype (%) [11]: 60% | Population Mitotic Cells (%) [11]: 49% | Population Normal (%) [11]: 83% | Population Pyknosed Nuclei (%) [11]: 39% | Population Tubulin-Different-Phenotype (%) [11]: 53% | Total Cell Count [11]: 237 | Population Apoptotic (%) [12]: 11% | Population Fragmented Nuclei (%) [12]: 5% | Population Healthy Nuclei (%) [12]: 82% | Population Hoechst High Intensity Objects (%) [12]: 3% | Population Membrane Permeable-Phenotype (%) [12]: 4% | Population Mitochondria Different-Phenotype (%) [12]: 3% | Population Mitotic Cells (%) [12]: 88% | Population Normal (%) [12]: 96% | Population Pyknosed Nuclei (%) [12]: 11% | Population Tubulin-Different-Phenotype (%) [12]: 23% | Total Cell Count [12]: 480
